# Test system: U2OS
# Test: Multiplex assay against U2OS
# Format: toxicity, cell-based
# Conditions: human
# Outline: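 Imaging took place on a CQ1 microscope at 37°C and 5% CO2 once compound had been added to live cells stained at seeding with Hoechst33342, BioTracker Green Microtubule Cytoskeleton Dye, MitoTracker Red and Annexin V Alexa Fluor 680. CellPathfinder machine-learning gating classed cells as Hoechst high-intensity objects or normal cells, classed normal cells as having healthy, pyknosed or fragmented nuclei, and classed pyknosed cells as mitotic or apoptotic. Tubulin, mitochondrial-mass and membrane-permeability phenotypes are per cents of the healthy-nucleus cells.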
# [1] = 12 h, 1 µM, compound concentration 1 uM, replicate 1
# [2] = 12 h, 1 µM, compound concentration 1 uM, replicate 2
# [3] = 12 h, 10 µM, compound concentration 10 uM, replicate 1
# [4] = 12 h, 10 µM, compound concentration 10 uM, replicate 2
# [5] = 24 h, 1 µM, compound concentration 1 uM, replicate 1
# [6] = 24 h, 1 µM, compound concentration 1 uM, replicate 2
# [7] = 24 h, 10 µM, compound concentration 10 uM, replicate 1
# [8] = 24 h, 10 µM, compound concentration 10 uM, replicate 2
# [9] = 48 h, 1 µM, compound concentration 1 uM, replicate 1
# [10] = 48 h, 1 µM, compound concentration 1 uM, replicate 2
# [11] = 48 h, 10 µM, compound concentration 10 uM, replicate 1
# [12] = 48 h, 10 µM, compound concentration 10 uM, replicate 2
structure (smiles),measurement,setting,value
O=C(Nc1cccnn1)N1CCC(=Cc2cccc(Oc3ccc(C(F)(F)F)cn3)c2)CC1,Population Apoptotic (%),[1],36%
same,Population Fragmented Nuclei (%),[1],1%
same,Population Healthy Nuclei (%),[1],87%
same,Population Hoechst High Intensity Objects (%),[1],3%
same,Population Membrane Permeable-Phenotype (%),[1],33%
same,Population Mitochondria Different-Phenotype (%),[1],5%
same,Population Mitotic Cells (%),[1],63%
same,Population Normal (%),[1],96%
same,Population Pyknosed Nuclei (%),[1],10%
same,Population Tubulin-Different-Phenotype (%),[1],26%
same,Total Cell Count,[1],187
same,Population Apoptotic (%),[2],14%
same,Population Fragmented Nuclei (%),[2],13%
same,Population Healthy Nuclei (%),[2],78%
same,Population Hoechst High Intensity Objects (%),[2],16%
same,Population Membrane Permeable-Phenotype (%),[2],30%
same,Population Mitochondria Different-Phenotype (%),[2],24%
same,Population Mitotic Cells (%),[2],85%
same,Population Normal (%),[2],83%
same,Population Pyknosed Nuclei (%),[2],7%
same,Population Tubulin-Different-Phenotype (%),[2],18%
same,Total Cell Count,[2],101
same,Population Apoptotic (%),[3],83%
same,Population Fragmented Nuclei (%),[3],4%
same,Population Healthy Nuclei (%),[3],92%
same,Population Hoechst High Intensity Objects (%),[3],3%
same,Population Membrane Permeable-Phenotype (%),[3],8%
same,Population Mitochondria Different-Phenotype (%),[3],22%
same,Population Mitotic Cells (%),[3],16%
same,Population Normal (%),[3],96%
same,Population Pyknosed Nuclei (%),[3],3%
same,Population Tubulin-Different-Phenotype (%),[3],22%
same,Total Cell Count,[3],311
same,Population Apoptotic (%),[4],0%
same,Population Fragmented Nuclei (%),[4],8%
same,Population Healthy Nuclei (%),[4],91%
same,Population Hoechst High Intensity Objects (%),[4],15%
same,Population Membrane Permeable-Phenotype (%),[4],12%
same,Population Mitochondria Different-Phenotype (%),[4],24%
same,Population Mitotic Cells (%),[4],0%
same,Population Normal (%),[4],84%
same,Population Pyknosed Nuclei (%),[4],0%
same,Population Tubulin-Different-Phenotype (%),[4],16%
same,Total Cell Count,[4],336
same,Population Apoptotic (%),[5],18%
same,Population Fragmented Nuclei (%),[5],2%
same,Population Healthy Nuclei (%),[5],83%
same,Population Hoechst High Intensity Objects (%),[5],2%
same,Population Membrane Permeable-Phenotype (%),[5],21%
same,Population Mitochondria Different-Phenotype (%),[5],11%
same,Population Mitotic Cells (%),[5],81%
same,Population Normal (%),[5],97%
same,Population Pyknosed Nuclei (%),[5],14%
same,Population Tubulin-Different-Phenotype (%),[5],17%
same,Total Cell Count,[5],250
same,Population Apoptotic (%),[6],27%
same,Population Fragmented Nuclei (%),[6],10%
same,Population Healthy Nuclei (%),[6],79%
same,Population Hoechst High Intensity Objects (%),[6],14%
same,Population Membrane Permeable-Phenotype (%),[6],19%
same,Population Mitochondria Different-Phenotype (%),[6],22%
same,Population Mitotic Cells (%),[6],72%
same,Population Normal (%),[6],85%
same,Population Pyknosed Nuclei (%),[6],10%
same,Population Tubulin-Different-Phenotype (%),[6],11%
same,Total Cell Count,[6],114
same,Population Apoptotic (%),[7],33%
same,Population Fragmented Nuclei (%),[7],2%
same,Population Healthy Nuclei (%),[7],95%
same,Population Hoechst High Intensity Objects (%),[7],3%
same,Population Membrane Permeable-Phenotype (%),[7],5%
same,Population Mitochondria Different-Phenotype (%),[7],20%
same,Population Mitotic Cells (%),[7],66%
same,Population Normal (%),[7],96%
same,Population Pyknosed Nuclei (%),[7],2%
same,Population Tubulin-Different-Phenotype (%),[7],26%
same,Total Cell Count,[7],221
same,Population Apoptotic (%),[8],83%
same,Population Fragmented Nuclei (%),[8],4%
same,Population Healthy Nuclei (%),[8],89%
same,Population Hoechst High Intensity Objects (%),[8],7%
same,Population Membrane Permeable-Phenotype (%),[8],8%
same,Population Mitochondria Different-Phenotype (%),[8],31%
same,Population Mitotic Cells (%),[8],16%
same,Population Normal (%),[8],92%
same,Population Pyknosed Nuclei (%),[8],5%
same,Population Tubulin-Different-Phenotype (%),[8],14%
same,Total Cell Count,[8],231
CCOC(=O)c1c(C)[nH]c2ccc3c(c12)CN1CCc2cc(OC)ccc2C1O3 (stereo unspecified),Population Apoptotic (%),[1],72%
same,Population Fragmented Nuclei (%),[1],9%
same,Population Healthy Nuclei (%),[1],81%
same,Population Hoechst High Intensity Objects (%),[1],5%
same,Population Membrane Permeable-Phenotype (%),[1],6%
same,Population Mitochondria Different-Phenotype (%),[1],78%
same,Population Mitotic Cells (%),[1],27%
same,Population Normal (%),[1],94%
same,Population Pyknosed Nuclei (%),[1],8%
same,Population Tubulin-Different-Phenotype (%),[1],72%
same,Total Cell Count,[1],123
same,Population Apoptotic (%),[2],9%
same,Population Healthy Nuclei (%),[2],76%
same,Population Hoechst High Intensity Objects (%),[2],9%
same,Population Membrane Permeable-Phenotype (%),[2],3%
same,Population Mitochondria Different-Phenotype (%),[2],70%
same,Population Mitotic Cells (%),[2],90%
same,Population Normal (%),[2],90%
same,Population Pyknosed Nuclei (%),[2],14%
same,Population Tubulin-Different-Phenotype (%),[2],62%
same,Total Cell Count,[2],65
same,Population Apoptotic (%),[3],73%
same,Population Fragmented Nuclei (%),[3],9%
same,Population Healthy Nuclei (%),[3],68%
same,Population Hoechst High Intensity Objects (%),[3],5%
same,Population Membrane Permeable-Phenotype (%),[3],68%
same,Population Mitotic Cells (%),[3],26%
same,Population Normal (%),[3],94%
same,Total Cell Count,[3],135
same,Population Apoptotic (%),[4],80%
same,Population Fragmented Nuclei (%),[4],2%
same,Population Healthy Nuclei (%),[4],75%
same,Population Hoechst High Intensity Objects (%),[4],11%
same,Population Membrane Permeable-Phenotype (%),[4],70%
same,Population Mitochondria Different-Phenotype (%),[4],100%
same,Population Mitotic Cells (%),[4],20%
same,Population Normal (%),[4],88%
same,Population Pyknosed Nuclei (%),[4],22%
same,Population Tubulin-Different-Phenotype (%),[4],100%
same,Total Cell Count,[4],84
same,Population Apoptotic (%),[5],41%
same,Population Fragmented Nuclei (%),[5],8%
same,Population Healthy Nuclei (%),[5],79%
same,Population Hoechst High Intensity Objects (%),[5],5%
same,Population Membrane Permeable-Phenotype (%),[5],3%
same,Population Mitochondria Different-Phenotype (%),[5],68%
same,Population Mitotic Cells (%),[5],58%
same,Population Normal (%),[5],94%
same,Population Pyknosed Nuclei (%),[5],12%
same,Population Tubulin-Different-Phenotype (%),[5],40%
same,Total Cell Count,[5],127
same,Population Apoptotic (%),[6],8%
same,Population Fragmented Nuclei (%),[6],9%
same,Population Healthy Nuclei (%),[6],75%
same,Population Membrane Permeable-Phenotype (%),[6],1%
same,Population Mitochondria Different-Phenotype (%),[6],58%
same,Population Mitotic Cells (%),[6],91%
same,Population Pyknosed Nuclei (%),[6],14%
same,Population Tubulin-Different-Phenotype (%),[6],35%
same,Total Cell Count,[6],65
same,Population Apoptotic (%),[7],90%
same,Population Fragmented Nuclei (%),[7],13%
same,Population Healthy Nuclei (%),[7],49%
same,Population Hoechst High Intensity Objects (%),[7],4%
same,Population Membrane Permeable-Phenotype (%),[7],78%
same,Population Mitochondria Different-Phenotype (%),[7],100%
same,Population Mitotic Cells (%),[7],9%
same,Population Normal (%),[7],95%
same,Population Pyknosed Nuclei (%),[7],37%
same,Population Tubulin-Different-Phenotype (%),[7],100%
same,Total Cell Count,[7],143
same,Population Apoptotic (%),[8],89%
same,Population Fragmented Nuclei (%),[8],6%
same,Population Healthy Nuclei (%),[8],52%
same,Population Hoechst High Intensity Objects (%),[8],11%
same,Population Membrane Permeable-Phenotype (%),[8],83%
same,Population Mitotic Cells (%),[8],10%
same,Population Normal (%),[8],88%
same,Population Pyknosed Nuclei (%),[8],41%
same,Total Cell Count,[8],87
same,Population Apoptotic (%),[9],44%
same,Population Fragmented Nuclei (%),[9],7%
same,Population Healthy Nuclei (%),[9],83%
same,Population Hoechst High Intensity Objects (%),[9],2%
same,Population Membrane Permeable-Phenotype (%),[9],1%
same,Population Mitochondria Different-Phenotype (%),[9],22%
same,Population Mitotic Cells (%),[9],55%
same,Population Normal (%),[9],97%
same,Population Pyknosed Nuclei (%),[9],9%
same,Population Tubulin-Different-Phenotype (%),[9],13%
same,Total Cell Count,[9],115
same,Population Apoptotic (%),[10],41%
same,Population Fragmented Nuclei (%),[10],8%
same,Population Healthy Nuclei (%),[10],81%
same,Population Hoechst High Intensity Objects (%),[10],7%
same,Population Membrane Permeable-Phenotype (%),[10],9%
same,Population Mitochondria Different-Phenotype (%),[10],27%
same,Population Mitotic Cells (%),[10],58%
same,Population Normal (%),[10],92%
same,Population Pyknosed Nuclei (%),[10],10%
same,Population Tubulin-Different-Phenotype (%),[10],19%
same,Total Cell Count,[10],67
same,Population Apoptotic (%),[11],100%
same,Population Fragmented Nuclei (%),[11],13%
same,Population Healthy Nuclei (%),[11],50%
same,Population Hoechst High Intensity Objects (%),[11],6%
same,Population Membrane Permeable-Phenotype (%),[11],88%
same,Population Mitotic Cells (%),[11],0%
same,Population Normal (%),[11],93%
same,Population Pyknosed Nuclei (%),[11],35%
same,Population Tubulin-Different-Phenotype (%),[11],100%
same,Total Cell Count,[11],196
same,Population Apoptotic (%),[12],84%
same,Population Fragmented Nuclei (%),[12],14%
same,Population Healthy Nuclei (%),[12],45%
same,Population Hoechst High Intensity Objects (%),[12],14%
same,Population Membrane Permeable-Phenotype (%),[12],81%
same,Population Mitochondria Different-Phenotype (%),[12],100%
same,Population Mitotic Cells (%),[12],15%
same,Population Normal (%),[12],85%
same,Population Pyknosed Nuclei (%),[12],39%
same,Population Tubulin-Different-Phenotype (%),[12],95%
same,Total Cell Count,[12],121

# From ChEMBL document CHEMBL4689842, “EUbOPEN Chemogenomics Library wave 1” (2021)
